Values after ≈ are worked out from the molar mass of the structure shown.
Assays:
Assay type in all cases: functional
Rhizopus = assay: Antimicrobial activity against Rhizopus sp. after 3 to 4 days by serial plate dilution method
Outline: (§1)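 Fungal MIC by serial plate dilution. Sabouraud agar (peptone, D-glucose, agar; pH 5.7) plates seeded with saline spore suspension, dried 1 h at 37 °C. Wells punched and filled with compound in DMSO; DMSO-only control. Triplicate plates held 3–4 days at 37 °C; inhibition zone diameter measured. Amphotericin B positive control. Tested range […] per mL.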

Staphylococcus aureus = assay: Antimicrobial activity against Staphylococcus aureus ATCC 25923 after 16 to 18 hrs by […]
[1] = tested on: Mycobacterium tuberculosis; assay: Antimicrobial activity against Mycobacterium tuberculosis H37Rv ATCC 27294 after 7 days by resazurin assay; conditions: H37Rv ATCC 27294, 168 h
Outline: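 Resazurin microtitre assay. Cultures were grown in Middlebrook 7H9 with 10% OADC and added to fresh medium in 96-well plates. Test compounds came from 2 mg/mL DMF stocks, with DMF-only controls. Plates were incubated 7 days at 37 °C, then resazurin was added and read after 1 h at 37 °C. MIC was the lowest concentration preventing the blue-to-pink change.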

Klebsiella pneumoniae = assay: Antimicrobial activity against Klebsiella pneumoniae ATCC 13883 after 16 to 18 hrs by serial plate dilution method
Outline: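 Bacterial MIC by serial dilution in Mueller-Hinton broth adjusted to pH 5.0 with phosphate buffer. Tubes inoculated with standardized bacterial suspension, incubated 16–18 h at 37 °C. MIC read as lowest concentration with no visible growth. Range […] per mL. DMSO as negative control, ciprofloxacin as positive control.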

[2] = tested on: Mycobacterium tuberculosis; assay: Antimicrobial activity against Mycobacterium tuberculosis H37Rv ATCC 27294 at 1 to 100 ug/ml after 7 days by resazurin assay
Outline: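 Preliminary screen at three concentrations (1, 10 and 100) by resazurin microtitre assay. Cultures were grown in Middlebrook 7H9 with 10% OADC, and compounds came from 2 mg/mL DMF stocks with DMF controls. Plates were incubated 7 days at 37 °C, and resazurin colour was read after 1 h. Inhibition was scored as no blue-to-pink change.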

Aspergillus flavus = assay: Antimicrobial activity against Aspergillus flavus after 3 to 4 days by serial plate dilution method; outline: as §1
Candida albicans = assay: Antimicrobial activity against Candida albicans after 3 to 4 days by serial plate dilution method; outline: as §1
Escherichia coli = assay: Antimicrobial activity against Escherichia coli ATCC 25922 after 16 to 18 hrs by […]
[3] = tested on: Mycolicibacterium fortuitum; assay: Antimicrobial activity against Mycobacterium fortuitum ATCC 19542 after 7 days by resazurin assay; conditions: ATCC 19542, 168 h
[4] = tested on: Mycolicibacterium smegmatis; assay: Antimicrobial activity against Mycobacterium smegmatis (MC2) ATCC 19420 after 7 days by resazurin assay; conditions: (MC2) ATCC 19420, 168 h

| SMILES | MIC (Rhizopus) [µg/mL] | MIC (Staphylococcus aureus) [µg/mL] | MIC [1] [µg/mL] | MIC (Klebsiella pneumoniae) [µg/mL] | inhibition (INH) [2] [%] | MIC (Aspergillus flavus) [µg/mL] | MIC (Candida albicans) [µg/mL] | MIC (Escherichia coli) [µg/mL] | MIC [3] [µg/mL] | MIC [4] [µg/mL] |
| --- | --- | --- | --- | --- | --- | --- | --- | --- | --- | --- |
| COc1cc(NS(=O)(=O)C2(c3ccc(Cl)cc3)CC2)ccc1-n1cnc(Cl)c1 | 128 (≈ 292 µM) | 128 (≈ 292 µM) | 1.25 (≈ 2.85 µM) | 128 (≈ 292 µM) | 90 | 64 (≈ 146 µM) | 128 (≈ 292 µM) | 64 (≈ 146 µM) | 10 (≈ 22.8 µM) |  |
| COc1cc(NS(=O)(=O)c2ccccc2)ccc1-n1cnc(Cl)c1 | 64 (≈ 176 µM) | 8 (≈ 22 µM) | 5 (≈ 13.7 µM) | 128 (≈ 352 µM) | <90 | 128 (≈ 352 µM) | 128 (≈ 352 µM) | 64 (≈ 176 µM) |  | 10 (≈ 27.5 µM) |
| COc1cc(NS(=O)(=O)c2cccc(C(C)C#N)c2)ccc1-n1cnc(Cl)c1 (centres undefined) | 256 (≈ 614 µM) | 64 (≈ 154 µM) | 2.5 (≈ 6 µM) | 64 (≈ 154 µM) | <90 | 128 (≈ 307 µM) | 64 (≈ 154 µM) | 128 (≈ 307 µM) |  | 2.5 (≈ 6 µM) |
| COc1cc(NC(=O)c2ccccc2)ccc1-n1cnc(Cl)c1 | 128 (≈ 391 µM) | 128 (≈ 391 µM) | 5 (≈ 15.3 µM) | 128 (≈ 391 µM) | <90 | 256 (≈ 781 µM) | 256 (≈ 781 µM) | 256 (≈ 781 µM) |  | 10 (≈ 30.5 µM) |
| COc1ccc(C(=O)Nc2ccc(-n3cnc(Cl)c3)c(OC)c2)cc1OC | 256 (≈ 660 µM) | > 256 |  | 256 (≈ 660 µM) | 0 | 128 (≈ 330 µM) | > 256 | 256 (≈ 660 µM) |  |  |
| COc1cc(NC(=O)c2ccc([N+](=O)[O-])cc2)ccc1-n1cnc(Cl)c1 | 256 (≈ 687 µM) | 256 (≈ 687 µM) | 1.25 (≈ 3.35 µM) | > 256 | <90 | > 256 | > 256 | > 256 | 1.25 (≈ 3.35 µM) | 2.5 (≈ 6.71 µM) |
| COc1cc(NC(=O)c2cccc(C(C)C#N)c2)ccc1-n1cnc(Cl)c1 (centres undefined) | 128 (≈ 336 µM) | 256 (≈ 672 µM) | 2.5 (≈ 6.56 µM) | 128 (≈ 336 µM) | 90 | 256 (≈ 672 µM) | 128 (≈ 336 µM) | > 256 | 10 (≈ 26.3 µM) |  |
| COc1cc(NS(=O)(=O)c2ccc(Cl)cc2Cl)ccc1-n1cnc(Cl)c1 | 128 (≈ 296 µM) | 8 (≈ 18.5 µM) | 5 (≈ 11.6 µM) | 64 (≈ 148 µM) | <90 | 64 (≈ 148 µM) | 128 (≈ 296 µM) | 4 (≈ 9.24 µM) |  |  |
| COc1cc(NS(=O)(=O)c2ccco2)ccc1-n1cnc(Cl)c1 | 256 (≈ 724 µM) | 128 (≈ 362 µM) | 5 (≈ 14.1 µM) | > 256 | <90 | 64 (≈ 181 µM) | 128 (≈ 362 µM) | 64 (≈ 181 µM) |  | 10 (≈ 28.3 µM) |
| COc1cc(NS(=O)(=O)c2cccc([N+](=O)[O-])c2Cl)ccc1-n1cnc(Cl)c1 | 256 (≈ 578 µM) | 8 (≈ 18 µM) | 2.5 (≈ 5.64 µM) | 32 (≈ 72.2 µM) | <90 | 128 (≈ 289 µM) | 64 (≈ 144 µM) | 128 (≈ 289 µM) |  | 2.5 (≈ 5.64 µM) |
| COc1cc(F)c(S(=O)(=O)Nc2ccc(-n3cnc(Cl)c3)c(OC)c2)c(C(F)(F)F)c1 | 256 (≈ 534 µM) | 64 (≈ 133 µM) | 5 (≈ 10.4 µM) | 32 (≈ 66.7 µM) | <90 | 128 (≈ 267 µM) | 128 (≈ 267 µM) | 128 (≈ 267 µM) |  | 10 (≈ 20.8 µM) |
| COc1cc(NC(=O)c2ccc(Cl)cc2Cl)ccc1-n1cnc(Cl)c1 | 128 (≈ 323 µM) | 128 (≈ 323 µM) | 5 (≈ 12.6 µM) | > 256 | <90 | 128 (≈ 323 µM) | > 256 | 64 (≈ 161 µM) |  | 10 (≈ 25.2 µM) |
| COc1cc(NC(=O)c2ccco2)ccc1-n1cnc(Cl)c1 | > 256 | > 256 | 5 (≈ 15.7 µM) | > 256 | <90 | 128 (≈ 403 µM) | > 256 | 128 (≈ 403 µM) |  |  |
| COc1cc(NC(=O)c2cc(F)cc(C(F)(F)F)c2)ccc1-n1cnc(Cl)c1 | 128 (≈ 309 µM) | 128 (≈ 309 µM) | 10 (≈ 24.2 µM) | 64 (≈ 155 µM) | 90 | 256 (≈ 619 µM) | 64 (≈ 155 µM) | 128 (≈ 309 µM) | 10 (≈ 24.2 µM) |  |
| COc1ccc(C(=O)Nc2ccc(-n3cnc(Cl)c3)c(OC)c2)cc1 | > 256 | > 256 |  | 256 (≈ 715 µM) | 0 | 256 (≈ 715 µM) | > 256 | > 256 |  |  |
| COc1cc(NC(=O)c2c(F)ccc(C(F)(F)F)c2Cl)ccc1-n1cnc(Cl)c1 | 128 (≈ 286 µM) | > 256 | 2.5 (≈ 5.58 µM) | 256 (≈ 571 µM) | <90 | > 256 | 128 (≈ 286 µM) | 128 (≈ 286 µM) |  | 2.5 (≈ 5.58 µM) |
| COc1cc(F)c(C(=O)Nc2ccc(-n3cnc(Cl)c3)c(OC)c2)c(F)c1 | > 256 | 256 (≈ 650 µM) | 5 (≈ 12.7 µM) | 128 (≈ 325 µM) | <90 | 256 (≈ 650 µM) | 256 (≈ 650 µM) | > 256 |  |  |
| COc1cc(NC(=O)C2(c3ccc(Cl)cc3)CC2)ccc1-n1cnc(Cl)c1 | > 256 | 64 (≈ 159 µM) | 2.5 (≈ 6.21 µM) | 256 (≈ 636 µM) | <90 | 256 (≈ 636 µM) | > 256 | 128 (≈ 318 µM) |  | 2.5 (≈ 6.21 µM) |
| C[C@@H]1[C@H](O)[C@@H](C)/C=C/C=C/C=C/C=C/C=C/C=C/C=C/[C@H](O[C@@H]2O[C@H](C)[C@@H](O)[C@H](N)[C@@H]2O)C[C@@H]2O[C@](O)(C[C@@H](O)C[C@@H](O)[C@H](O)CC[C@@H](O)C[C@@H](O)CC(=O)O[C@H]1C)C[C@H](O)[C@H]2C(=O)O [AMPHOTERICIN B] | 16 (≈ 17.3 µM) |  |  |  |  | 8 (≈ 8.66 µM) | 8 (≈ 8.66 µM) |  |  |  |
| O=C(O)c1cn(C2CC2)c2cc(N3CCNCC3)c(F)cc2c1=O [CIPROFLOXACIN] |  | 8 (≈ 24.1 µM) |  | 16 (≈ 48.3 µM) |  |  |  |  |  |  |
| NNC(=O)c1ccncc1 [ISONIAZID] |  |  | 0.7 (≈ 5.1 µM) |  | 95 |  |  |  | 12.5 (≈ 91.1 µM) | 50 (≈ 365 µM) |
| CO[C@H]1/C=C/O[C@@]2(C)Oc3c(C)c(O)c4c(O)c(c(/C=N/N5CCN(C)CC5)c(O)c4c3C2=O)NC(=O)/C(C)=C\C=C\[C@H](C)[C@H](O)[C@@H](C)[C@@H](O)[C@@H](C)[C@H](OC(C)=O)[C@@H]1C [RIFAMPIN] |  |  | 0.5 (≈ 0.608 µM) |  | 95 |  |  |  | 1.5 (≈ 1.82 µM) | 1.5 (≈ 1.82 µM) |

— ChEMBL document CHEMBL3097988, “Synthesis and characterization of new N-(4-(4-chloro-1H-imidazol-1-yl)-3-methoxyphenyl)amide/sulfonamide derivatives as possible antimicrobial and antitubercular agents” (2014)
